Test results taken from ChEMBL document CHEMBL2311318, “Lead optimization of a dihydropyrrolopyrimidine inhibitor against phosphoinositide 3-kinase (PI3K) to improve the phenol glucuronic acid conjugation” (Bioorg Med Chem Lett, 2013).

Experiments:
[1] = Half life in mouse liver microsomes at 5 uM in presence of UDPGA; format: ADME, Microsome
Method in brief: (§1)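 Human or mouse liver microsomes (1.0 mg protein/ml) were pretreated with 25 µg/ml alamethicin in 50 mM Tris-HCl, pH 7.5, at 4 °C for 30 min to release UGTs. Compound at 5 µM was then incubated with 2 mM UDPGA at 37 °C for 60 min. The reaction was quenched with three volumes of acetonitrile and centrifuged.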

[2] = Half life in mouse liver microsomes at 1 uM in presence of NADPH; format: ADME, Microsome
Method in brief: (§2)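 Compound at 1 µM was incubated at 37 °C for 30 min with human or mouse liver microsomes (0.5 mg protein/ml) in 50 mM phosphate buffer, pH 7.4, with 1 mM NADPH. The reaction was quenched with three volumes of acetonitrile and centrifuged. Remaining compound in the supernatant was quantified by LC/MS.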

PC-3 = assay: Cytotoxicity against PTEN-deficient human PC3 cells assessed as growth inhibition after 96 hrs; format: functional, cell-based; conditions: PC-3, 96 h
Method in brief: (§3)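 KPL-4 breast, HCT116 colon and PC-3 prostate cancer cells were exposed to a range of compound concentrations for 96 h. Growth inhibition was read with Cell Counting Kit-8.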

HCT-116 = assay: Cytotoxicity against human HCT116 cells expressing PI3Kalpha H1047R mutant assessed as growth inhibition after 96 hrs; format: functional, cell-based; conditions: HCT-116, 96 h; method in brief: as §3
[3] = AUC in BALB/c nu mouse at 100 mg/kg, po; format: ADME, organism-based; parameters: dose 100 mg/kg, route oral; conditions: plasma
Method in brief: (§4)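 Female BALB/c-nu mice, n = 2 per group, dosed iv at 10 mg/kg or po at 100 mg/kg. Heparinized blood drawn at 0.08, 0.25, 2, 4, 7 and 24 h after iv dosing, and at 0.50, 2, 4, 7 and 24 h after po dosing. Plasma stored at -80 °C and assayed by LC–MS/MS. Parameters come from non-compartmental analysis and are the mean of two animals.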

[4] = Antitumor activity against human KPL4 cells expressing PI3Kalpha H1047R mutant xenografted in BALB nu/nu mouse assessed as tumor growth inhibition at 80mg/kg, po qd relative to control; format: functional; conditions: read-out: TGI
Method in brief: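 KPL-4 cells were injected orthotopically into the mammary fat pad of female BALB-nu/nu mice. Tumors were measured with a gauge twice weekly, with volume = length × width²/2. Once tumors reached about 200 mm³, mice were randomized (n = 5 per group) and treatment began.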

[5] = Apparent oral clearance in BALB/c nu mouse at 100 mg/kg; format: ADME, organism-based; parameters: dose 100 mg/kg, route oral; conditions: in vivo; method in brief: as §4
[6] = Half life in BALB/c nu mouse at 100 mg/kg, po; format: ADME, organism-based; parameters: dose 100 mg/kg, route oral; conditions: in vivo; method in brief: as §4
[7] = Cmax in BALB/c nu mouse at 100 mg/kg, po; format: ADME, organism-based; parameters: dose 100 mg/kg, route oral; conditions: in vivo; method in brief: as §4
[8] = Half life in BALB/c nu mouse at 10 mg/kg, iv; format: ADME, organism-based; parameters: dose 10 mg/kg, route intravenous; conditions: in vivo; method in brief: as §4
[9] = AUC in BALB/c nu mouse at 10 mg/kg, iv; format: ADME, organism-based; parameters: dose 10 mg/kg, route intravenous; conditions: plasma; method in brief: as §4
[10] = Cytotoxicity against human KPL4 cells expressing PI3Kalpha H1047R mutant assessed as growth inhibition after 96 hrs; format: functional, cell-based; conditions: KPL4, 96 h; method in brief: as §3
[11] = Half life in human liver microsomes at 5 uM in presence of UDPGA; format: ADME, Microsome; method in brief: as §1
[12] = biological target: Phosphatidylinositol 4,5-bisphosphate 3-kinase catalytic subunit alpha isoform (Homo sapiens, UniProt P42336); assay: Inhibition of PI3Kalpha (unknown origin) using phosphatidylinositol 4,5-bisphosphate as substrate
Method in brief: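 Recombinant PI3Kα (p110α/p85α) activity was measured with the Adapta Universal Kinase Assay using PIP2:PS lipid substrate.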

[13] = Half life in human liver microsomes at 1 uM in presence of NADPH; format: ADME, Microsome; method in brief: as §2

Sequence of Phosphatidylinositol 4,5-bisphosphate 3-kinase catalytic subunit alpha isoform (P42336 whole entry, canonical isoform): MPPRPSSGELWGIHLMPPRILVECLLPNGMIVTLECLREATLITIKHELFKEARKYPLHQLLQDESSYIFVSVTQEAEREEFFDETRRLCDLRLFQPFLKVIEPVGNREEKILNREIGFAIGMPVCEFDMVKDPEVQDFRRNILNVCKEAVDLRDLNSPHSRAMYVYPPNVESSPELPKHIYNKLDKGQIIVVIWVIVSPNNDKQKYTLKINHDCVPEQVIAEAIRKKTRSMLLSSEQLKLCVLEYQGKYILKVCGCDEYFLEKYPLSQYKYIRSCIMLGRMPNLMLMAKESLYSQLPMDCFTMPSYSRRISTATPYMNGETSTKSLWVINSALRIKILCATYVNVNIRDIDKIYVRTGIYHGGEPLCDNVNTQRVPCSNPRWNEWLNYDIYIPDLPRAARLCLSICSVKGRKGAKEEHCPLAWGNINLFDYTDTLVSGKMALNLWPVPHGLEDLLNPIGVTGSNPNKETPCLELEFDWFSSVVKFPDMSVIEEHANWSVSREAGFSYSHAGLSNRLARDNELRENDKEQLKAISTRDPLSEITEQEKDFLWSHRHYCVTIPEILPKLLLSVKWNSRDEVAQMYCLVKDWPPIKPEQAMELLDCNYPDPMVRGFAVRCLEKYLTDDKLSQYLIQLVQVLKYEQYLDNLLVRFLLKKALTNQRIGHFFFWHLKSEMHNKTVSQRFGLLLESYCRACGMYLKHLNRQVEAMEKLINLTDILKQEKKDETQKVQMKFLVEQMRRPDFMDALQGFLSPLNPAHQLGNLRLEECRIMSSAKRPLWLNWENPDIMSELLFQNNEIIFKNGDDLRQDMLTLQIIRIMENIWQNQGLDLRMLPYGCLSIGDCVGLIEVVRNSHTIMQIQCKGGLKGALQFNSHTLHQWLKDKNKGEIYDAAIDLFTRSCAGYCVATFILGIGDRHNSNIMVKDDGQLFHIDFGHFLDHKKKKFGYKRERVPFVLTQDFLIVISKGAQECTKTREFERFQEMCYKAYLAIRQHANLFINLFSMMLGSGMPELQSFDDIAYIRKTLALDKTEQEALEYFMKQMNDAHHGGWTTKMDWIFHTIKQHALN

Q: With `Oc1cccc(-c2nc(N3CCOCC3)nc3c2CCN3c2ccncc2)c1` as the molecule, how does the half-life at 5 µM [1] read?
A: 0.102 h

Q: What about the half-life at 1 µM [2] of the same molecule?
A: 0.333 h

Q: What about the IC50 (PC-3) of the same molecule?
A: 140 nM

Q: What about the IC50 (HCT-116) of the same molecule?
A: 720 nM

Q: Which results are given for `Nc1ncc(-c2nc(N3CCOCC3)nc3c2CCN3c2cccnc2)cn1`?
A: half-life at 5 µM [1]: > 1 h; AUC [3]: 19400 ng·h/mL; inhibition in vivo at 80 mg/kg [4]: 166%; CL/F [5]: 86.1 mL/min/kg; half-life [6]: 6.58 h; Cmax [7]: 4190 ng/mL; half-life [8]: 10.3 h; half-life at 1 µM [2]: 1.05 h; AUC [9]: 4690 ng·h/mL; IC50 [10]: 15 nM; IC50 (PC-3): 420 nM; IC50 (HCT-116): 170 nM; half-life at 5 µM [11]: > 1 h

Q: With `NC(=O)c1cccc(-c2nc(N3CCOCC3)nc3c2CCN3c2ccncc2)c1` as the molecule, how does the IC50 [12] read?
A: 19000 nM

Q: For `CNC(=O)c1cccc(-c2nc(N3CCOCC3)nc3c2CCN3c2ccncc2)c1`, which IC50 [12] is on record?
A: 2400 nM

Q: For `CNS(=O)(=O)c1cccc(-c2nc(N3CCOCC3)nc3c2CCN3c2ccncc2)c1`, which IC50 [12] is on record?
A: > 50000 nM

Q: For `c1cc(N2CCc3c(-c4ccc5cn[nH]c5c4)nc(N4CCOCC4)nc32)ccn1`, which IC50 [12] is on record?
A: > 50000 nM

Q: Which IC50 [12] does the source give for `c1cc(N2CCc3c(-c4ccc5[nH]ncc5c4)nc(N4CCOCC4)nc32)ccn1` here?
A: > 50000 nM

Q: For `Nc1n[nH]c2cc(-c3nc(N4CCOCC4)nc4c3CCN4c3ccncc3)ccc12`, which IC50 [12] is on record?
A: > 50000 nM

Q: For `c1cc(-c2nc(N3CCOCC3)nc3c2CCN3c2ccncc2)c2cn[nH]c2c1`, which IC50 [12] is on record?
A: > 50000 nM

Q: Which IC50 [12] does the source give for `c1cc(-c2nc(N3CCOCC3)nc3c2CCN3c2ccncc2)c2[nH]ncc2c1` here?
A: > 50000 nM

Q: For `c1cc(-c2nc(N3CCOCC3)nc3c2CCN3c2ccncc2)ccn1`, which IC50 [12] is on record?
A: 22600 nM

Q: Which IC50 [12] does the source give for `c1cncc(-c2nc(N3CCOCC3)nc3c2CCN3c2ccncc2)c1` here?
A: 1700 nM

Q: With `c1cc(N2CCc3c(-c4cncnc4)nc(N4CCOCC4)nc32)ccn1` as the molecule, how does the IC50 [12] read?
A: 440 nM

Q: Which half-life at 5 µM [1] does the source give for `Nc1ncc(-c2nc(N3CCOCC3)nc3c2CCN3c2ccncc2)cn1` here?
A: > 1 h

Q: What about the half-life at 1 µM [13] of the same molecule?
A: 2.12 h

Q: And the half-life at 1 µM [2]?
A: 0.45 h

Q: What about the IC50 [10] of the same molecule?
A: 29 nM

Q: And the IC50 (PC-3)?
A: 120 nM

Q: What about the IC50 (HCT-116) of the same molecule?
A: 91 nM

Q: What about the IC50 [12] of the same molecule?
A: 26 nM

Q: What about the half-life at 5 µM [11] of the same molecule?
A: > 1 h

Q: With `Oc1cccc(-c2nc(N3CCOCC3)nc3c2CCN3c2ccccn2)c1` as the molecule, how does the IC50 [12] read?
A: > 50000 nM

Q: Which IC50 [12] does the source give for `Oc1cccc(-c2nc(N3CCOCC3)nc3c2CCN3c2ccccc2)c1` here?
A: 1220 nM

Q: Which IC50 [12] does the source give for `Cc1cc(N2CCc3c(-c4cccc(O)c4)nc(N4CCOCC4)nc32)ccn1` here?
A: 170 nM

Q: With `Oc1cccc(-c2nc(N3CCOCC3)nc3c2CCN3c2ccnc(O)c2)c1` as the molecule, how does the IC50 [12] read?
A: 200 nM

Q: For `Oc1cccc(-c2nc(N3CCOCC3)nc3c2CCN3c2ccc3ncccc3c2)c1`, which IC50 [12] is on record?
A: > 50000 nM

Q: For `Oc1cccc(-c2nc(N3CCOCC3)nc3c2CCN3c2nccs2)c1`, which IC50 [12] is on record?
A: 49 nM

Q: With `Cn1ccc(N2CCc3c(-c4cccc(O)c4)nc(N4CCOCC4)nc32)n1` as the molecule, how does the IC50 [12] read?
A: 230 nM

Q: For `COc1cccc(-c2nc(N3CCOCC3)nc3c2CCN3c2ccncc2)c1`, which IC50 [12] is on record?
A: 410 nM

Q: Which IC50 [12] does the source give for `Cc1ccc(-c2nc(N3CCOCC3)nc3c2CCN3c2ccncc2)cc1O` here?
A: > 50000 nM

Q: With `Cc1c(O)cccc1-c1nc(N2CCOCC2)nc2c1CCN2c1ccncc1` as the molecule, how does the IC50 [12] read?
A: > 50000 nM

Q: Which IC50 [12] does the source give for `Nc1cccc(-c2nc(N3CCOCC3)nc3c2CCN3c2ccncc2)c1` here?
A: 3700 nM

Q: Which IC50 [12] does the source give for `O=C(O)c1cccc(-c2nc(N3CCOCC3)nc3c2CCN3c2ccncc2)c1` here?
A: > 50000 nM
